From ChEMBL document CHEMBL1147762, “A new chemical tool for exploring the physiological function of the PDE2 isozyme” (Bioorg Med Chem Lett, 2006)
In brackets after ≈: the same amount, converted by molar mass.

How the values were obtained:
[1] = target: Adenosine receptor A2a (Homo sapiens) (UniProt P29274); assay: Percentage binding to adenosine A2a receptor at 10 uM
[2] = target: Muscarinic acetylcholine receptor M1 (Homo sapiens) (UniProt P11229); assay: Percentage binding to muscarinic M1 at 10 uM
Chain of Muscarinic acetylcholine receptor M1 (Homo sapiens) (P11229 whole entry): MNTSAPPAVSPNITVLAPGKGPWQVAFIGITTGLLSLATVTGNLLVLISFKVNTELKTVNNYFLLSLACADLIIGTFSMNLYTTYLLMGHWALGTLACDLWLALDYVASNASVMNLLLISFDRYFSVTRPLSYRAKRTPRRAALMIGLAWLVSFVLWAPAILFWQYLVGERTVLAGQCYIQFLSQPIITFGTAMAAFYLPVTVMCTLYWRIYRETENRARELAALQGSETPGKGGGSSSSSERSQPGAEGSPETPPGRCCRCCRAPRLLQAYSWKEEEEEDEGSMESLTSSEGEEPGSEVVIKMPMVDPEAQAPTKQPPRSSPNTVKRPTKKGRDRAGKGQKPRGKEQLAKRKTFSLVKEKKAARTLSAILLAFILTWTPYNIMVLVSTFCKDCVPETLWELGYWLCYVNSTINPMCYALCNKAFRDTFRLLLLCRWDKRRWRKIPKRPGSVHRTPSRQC

[3] = target: Adrenergic receptor alpha-1 (Homo sapiens) (UniProt P35348+P25100+P35368); assay: Percentage binding to adrenergic alpha-1 receptor at 10 uM; type: protein assay
[4] = target: RAC-alpha serine/threonine-protein kinase (Homo sapiens) (UniProt P31749); assay: Inhibition of PKBalpha at 10 uM
[5] = target: Glutamate receptor ionotropic kainate (Homo sapiens) (UniProt P39086+Q16478+Q16099+Q13002+Q13003); assay: Percentage binding to kainate receptor at 10 uM; type: protein-complex assay
[6] = target: B2 bradykinin receptor (Homo sapiens) (UniProt P30411); assay: Percentage binding to bradykinin B2 at 10 uM
Chain of B2 bradykinin receptor (Homo sapiens) (P30411 whole entry): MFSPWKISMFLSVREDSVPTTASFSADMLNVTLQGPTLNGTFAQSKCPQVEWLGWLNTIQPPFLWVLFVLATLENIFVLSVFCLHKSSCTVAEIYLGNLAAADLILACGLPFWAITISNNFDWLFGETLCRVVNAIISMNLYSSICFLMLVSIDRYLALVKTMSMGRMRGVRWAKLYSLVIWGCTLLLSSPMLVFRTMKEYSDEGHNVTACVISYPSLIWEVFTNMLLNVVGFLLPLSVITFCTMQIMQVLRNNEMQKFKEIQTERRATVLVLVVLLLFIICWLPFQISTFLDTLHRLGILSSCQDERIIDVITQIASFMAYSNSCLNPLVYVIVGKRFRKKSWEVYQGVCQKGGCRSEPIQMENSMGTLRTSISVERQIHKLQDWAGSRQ

[7] = target: Histamine H3 receptor (Homo sapiens) (UniProt Q9Y5N1); assay: Percentage binding to histamine H3 at 10 uM
[8] = Clearance in rat; type: ADME, organism-based; details: Sprague-Dawley, in vivo
Method in brief: (§1)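 Sprague–Dawley rats were dosed intravenously at 1 mg/kg in EtOH:PEG 400:H2O (1:4:5) and orally at 30 mg/kg in 0.5% methylcellulose.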

[9] = target: Muscarinic acetylcholine receptor M4 (Homo sapiens) (UniProt P08173); assay: Percentage binding to muscarinic M4 at 10 uM
[10] = target: Dual specificity mitogen-activated protein kinase kinase 1 (Homo sapiens) (UniProt Q02750); assay: Inhibition of MKK1 at 10 uM
[11] = target: High affinity cGMP-specific 3',5'-cyclic phosphodiesterase 9A (Homo sapiens, UniProt O76083); assay: Inhibitory activity against PDE9 by scintillation proximity assay
Method in brief: (§2)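 Scintillation proximity assay for phosphodiesterase inhibition. Enzyme is used at a concentration within the linear range, and its KM was measured. Final substrate concentration is 1 µM, below one-third of KM, so IC50 approximates Ki. Results are means of n experiments with standard deviation.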

[12] = target: Ribosomal protein S6 kinase (P70S6K) (Homo sapiens) (UniProt Q9UBS0+P23443); assay: Inhibition of p70S6K at 10 uM; type: protein-complex assay
[13] = target: Muscarinic acetylcholine receptor M3 (Homo sapiens) (UniProt P20309); assay: Percentage binding to muscarinic M3 at 10 uM
[14] = target: Voltage-dependent L-type calcium channel subunit alpha-1D (Homo sapiens) (UniProt Q01668); assay: Percentage binding to dihydropyridine sensitive Ca2+ channel D at 10 uM
Chain of Voltage-dependent L-type calcium channel subunit alpha-1D (Homo sapiens) (Q01668 whole entry): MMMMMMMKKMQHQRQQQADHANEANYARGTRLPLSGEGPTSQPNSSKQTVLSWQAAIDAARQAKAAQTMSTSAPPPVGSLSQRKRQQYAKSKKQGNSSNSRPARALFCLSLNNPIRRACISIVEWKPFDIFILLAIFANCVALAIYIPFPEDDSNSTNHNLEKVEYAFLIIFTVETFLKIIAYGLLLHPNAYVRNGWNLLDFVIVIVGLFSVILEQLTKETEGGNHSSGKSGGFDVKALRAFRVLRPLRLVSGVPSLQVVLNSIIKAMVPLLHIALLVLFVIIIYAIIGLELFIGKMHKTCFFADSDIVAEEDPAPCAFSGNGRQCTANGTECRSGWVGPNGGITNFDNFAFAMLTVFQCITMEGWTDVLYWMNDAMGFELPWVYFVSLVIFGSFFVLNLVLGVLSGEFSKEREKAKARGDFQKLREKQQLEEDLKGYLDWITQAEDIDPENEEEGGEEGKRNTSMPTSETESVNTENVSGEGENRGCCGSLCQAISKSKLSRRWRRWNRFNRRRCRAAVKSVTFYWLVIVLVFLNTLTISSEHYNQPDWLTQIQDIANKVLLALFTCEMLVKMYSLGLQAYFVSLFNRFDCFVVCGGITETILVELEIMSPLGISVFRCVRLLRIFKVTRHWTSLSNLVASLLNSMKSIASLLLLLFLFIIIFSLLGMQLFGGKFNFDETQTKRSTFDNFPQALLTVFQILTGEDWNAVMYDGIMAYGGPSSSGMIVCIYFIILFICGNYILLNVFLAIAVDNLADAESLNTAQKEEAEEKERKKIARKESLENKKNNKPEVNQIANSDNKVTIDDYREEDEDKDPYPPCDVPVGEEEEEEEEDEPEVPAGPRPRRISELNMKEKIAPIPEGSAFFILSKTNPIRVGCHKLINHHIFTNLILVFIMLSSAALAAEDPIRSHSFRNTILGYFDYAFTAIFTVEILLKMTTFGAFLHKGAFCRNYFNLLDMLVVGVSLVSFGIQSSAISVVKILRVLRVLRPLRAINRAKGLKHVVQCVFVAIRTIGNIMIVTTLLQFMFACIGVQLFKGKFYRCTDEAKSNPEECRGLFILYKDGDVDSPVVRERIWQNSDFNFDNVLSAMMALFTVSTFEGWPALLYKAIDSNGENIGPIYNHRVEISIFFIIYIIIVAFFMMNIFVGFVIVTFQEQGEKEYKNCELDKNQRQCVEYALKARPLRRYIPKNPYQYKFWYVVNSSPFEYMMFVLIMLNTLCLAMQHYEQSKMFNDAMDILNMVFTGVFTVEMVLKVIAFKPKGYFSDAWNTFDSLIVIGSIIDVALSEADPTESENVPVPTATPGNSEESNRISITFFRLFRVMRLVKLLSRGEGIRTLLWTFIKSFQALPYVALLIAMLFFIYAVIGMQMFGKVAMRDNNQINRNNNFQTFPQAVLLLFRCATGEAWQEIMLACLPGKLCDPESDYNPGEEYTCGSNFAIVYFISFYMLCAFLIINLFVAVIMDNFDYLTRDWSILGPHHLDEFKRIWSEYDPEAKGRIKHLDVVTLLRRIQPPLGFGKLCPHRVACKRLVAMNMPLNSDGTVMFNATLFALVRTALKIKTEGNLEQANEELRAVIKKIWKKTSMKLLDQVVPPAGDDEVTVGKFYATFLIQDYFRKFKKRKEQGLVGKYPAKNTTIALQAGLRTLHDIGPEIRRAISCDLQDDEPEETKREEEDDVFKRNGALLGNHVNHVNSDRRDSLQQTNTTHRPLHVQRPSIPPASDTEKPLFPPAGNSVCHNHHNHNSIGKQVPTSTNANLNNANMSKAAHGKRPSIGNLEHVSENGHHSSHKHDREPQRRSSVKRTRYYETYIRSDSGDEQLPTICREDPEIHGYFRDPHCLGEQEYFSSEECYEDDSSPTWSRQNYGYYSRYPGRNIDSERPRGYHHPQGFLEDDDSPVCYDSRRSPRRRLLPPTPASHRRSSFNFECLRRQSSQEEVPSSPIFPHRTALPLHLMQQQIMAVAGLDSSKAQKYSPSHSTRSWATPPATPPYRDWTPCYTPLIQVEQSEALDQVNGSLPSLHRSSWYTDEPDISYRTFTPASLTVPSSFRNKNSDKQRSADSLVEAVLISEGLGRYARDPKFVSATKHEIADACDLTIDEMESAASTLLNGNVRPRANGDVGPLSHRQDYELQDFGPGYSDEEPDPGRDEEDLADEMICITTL
Method in brief: (§3)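 Single-concentration screen within a panel of 54 receptors and ion channels, measuring binding or interaction at each target.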

[15] = target: Serine/threonine-protein kinase Nek6 (Homo sapiens) (UniProt Q9HC98); assay: Inhibition of NEK6 at 10 uM
[16] = Half life in rat; type: ADME, organism-based; details: Sprague-Dawley, in vivo; method in brief: as §1
[17] = target: Adenosine receptor A1 (Homo sapiens) (UniProt P30542); assay: Percentage binding to adenosine A1 receptor at 10 uM
[18] = target: Polyunsaturated fatty acid 5-lipoxygenase (Homo sapiens) (UniProt P09917); assay: Inhibition of 5LOX at 10 uM
[19] = target: cAMP and cAMP-inhibited cGMP 3',5'-cyclic phosphodiesterase 10A (Homo sapiens, UniProt Q9Y233); assay: Inhibitory activity against PDE10 by scintillation proximity assay
Method in brief: (§4)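 Phosphodiesterase inhibition run as a scintillation proximity assay, with enzyme at a concentration in the linear range. Final substrate was 1 µM, below one-third of the enzyme K_M, so that IC50 approximates Ki. Values are means of n experiments with standard deviation.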

P-glycoprotein (human) = assay: Basolateral cell permeability in MDCK with MDR transfectant overexpressing human p-glycoprotein; type: ADME, cell-based; details: MDCK-MDR1
[20] = target: Histamine H2 receptor (Homo sapiens) (UniProt P25021); assay: Percentage binding to histamine H2 at 10 uM
[21] = Turbidimetric solubility at pH 7; type: ADME, organism-based, Homo sapiens
[22] = target: Adrenergic receptor alpha-2 (Homo sapiens) (UniProt P08913+P18825+P18089); assay: Percentage binding to adrenergic alpha-2 receptor at 10 uM; type: protein assay
[23] = target: Voltage-dependent L-type calcium channel subunit alpha-1D (Homo sapiens) (UniProt Q01668); assay: Percentage binding to Ca2+ channel D at 10 uM; method in brief: as §3
[24] = target: 3-phosphoinositide-dependent protein kinase 1 (Homo sapiens) (UniProt O15530); assay: Inhibition of PDK1 at 10 uM
[25] = target: MAP kinase-activated protein kinase 5 (Homo sapiens) (UniProt Q8IW41); assay: Inhibition of PRAK at 10 uM
[26] = target: Beta-1 adrenergic receptor (Homo sapiens) (UniProt P08588); assay: Percentage binding to adrenergic beta-1 receptor at 10 uM
Chain of Beta-1 adrenergic receptor (Homo sapiens) (P08588 whole entry, looked up): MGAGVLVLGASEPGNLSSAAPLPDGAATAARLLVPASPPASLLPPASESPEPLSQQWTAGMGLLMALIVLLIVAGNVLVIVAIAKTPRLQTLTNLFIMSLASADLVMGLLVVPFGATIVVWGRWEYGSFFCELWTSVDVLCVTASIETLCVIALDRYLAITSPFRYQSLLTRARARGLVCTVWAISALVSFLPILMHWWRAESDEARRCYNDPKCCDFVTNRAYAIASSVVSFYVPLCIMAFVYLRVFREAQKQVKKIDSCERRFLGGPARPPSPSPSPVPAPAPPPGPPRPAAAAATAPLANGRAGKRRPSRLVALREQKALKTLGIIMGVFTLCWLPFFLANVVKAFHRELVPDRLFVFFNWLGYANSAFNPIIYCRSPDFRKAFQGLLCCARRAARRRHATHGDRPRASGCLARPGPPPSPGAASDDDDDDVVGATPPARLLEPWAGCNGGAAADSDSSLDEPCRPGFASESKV

[27] = target: Sodium-dependent dopamine transporter (Homo sapiens) (UniProt Q01959); assay: Activity against dopamine uptake at 10 uM
[28] = target: Ribosomal protein S6 kinase alpha-1 (Homo sapiens) (UniProt Q15418); assay: Inhibition of RSK1 at 10 uM
[29] = target: 3',5'-cyclic-AMP phosphodiesterase 4D (Homo sapiens, UniProt Q08499); assay: Inhibitory activity against PDE4D by scintillation proximity assay; method in brief: as §2
[30] = target: Vasopressin V1 receptor (Homo sapiens) (UniProt P37288+P47901); assay: Percentage binding to vasopressin V1 at 10 uM; type: protein assay
[31] = target: Dual specificity tyrosine-phosphorylation-regulated kinase 1A (Homo sapiens) (UniProt Q13627); assay: Inhibition of DYRK1A at 10 uM
[32] = target: AMP-activated protein kinase, AMPK (Homo sapiens) (UniProt P54646+O43741+P54619+Q9UGJ0+Q9Y478+Q13131+Q9UGI9); assay: Inhibition of AMPK at 10 uM; type: protein-complex assay
[33] = target: 5-hydroxytryptamine receptor 2C (Homo sapiens) (UniProt P28335); assay: Percentage binding to serotonin 5HT2C at 10 uM
Chain of 5-hydroxytryptamine receptor 2C (Homo sapiens) (P28335 whole entry): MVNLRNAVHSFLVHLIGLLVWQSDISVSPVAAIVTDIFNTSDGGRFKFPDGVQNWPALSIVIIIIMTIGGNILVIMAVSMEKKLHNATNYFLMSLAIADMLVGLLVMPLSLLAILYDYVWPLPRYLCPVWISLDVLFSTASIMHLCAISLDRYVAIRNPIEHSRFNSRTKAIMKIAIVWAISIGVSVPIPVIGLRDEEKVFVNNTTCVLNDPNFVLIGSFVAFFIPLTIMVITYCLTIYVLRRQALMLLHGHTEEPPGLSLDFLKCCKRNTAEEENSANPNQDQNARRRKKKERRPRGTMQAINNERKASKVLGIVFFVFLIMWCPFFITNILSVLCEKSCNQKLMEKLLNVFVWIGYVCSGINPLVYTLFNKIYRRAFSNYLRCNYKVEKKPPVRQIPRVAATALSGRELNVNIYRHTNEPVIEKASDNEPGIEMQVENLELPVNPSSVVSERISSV

[34] = target: Type-1 angiotensin II receptor (Homo sapiens) (UniProt P30556); assay: Percentage binding to angiotensin II type1 receptor at 10 uM
[35] = target: 3',5'-cyclic-AMP phosphodiesterase 4B (Homo sapiens, UniProt Q07343); assay: Inhibitory activity against PDE4B by scintillation proximity assay; method in brief: as §4
[36] = target: Casein kinase I (Homo sapiens) (UniProt Q9HCP0+P78368+P48730+P49674+P48729); assay: Inhibition of CK1 at 10 uM; type: protein assay
[37] = target: D(3) dopamine receptor (Homo sapiens) (UniProt P35462); assay: Percentage binding to dopamine D3 at 10 uM
[38] = target: High affinity cAMP-specific and IBMX-insensitive 3',5'-cyclic phosphodiesterase 8A (Homo sapiens, UniProt O60658); assay: Inhibitory activity against PDE8A by scintillation proximity assay; method in brief: as §2
Chain of High affinity cAMP-specific and IBMX-insensitive 3',5'-cyclic phosphodiesterase 8A (O60658 whole entry): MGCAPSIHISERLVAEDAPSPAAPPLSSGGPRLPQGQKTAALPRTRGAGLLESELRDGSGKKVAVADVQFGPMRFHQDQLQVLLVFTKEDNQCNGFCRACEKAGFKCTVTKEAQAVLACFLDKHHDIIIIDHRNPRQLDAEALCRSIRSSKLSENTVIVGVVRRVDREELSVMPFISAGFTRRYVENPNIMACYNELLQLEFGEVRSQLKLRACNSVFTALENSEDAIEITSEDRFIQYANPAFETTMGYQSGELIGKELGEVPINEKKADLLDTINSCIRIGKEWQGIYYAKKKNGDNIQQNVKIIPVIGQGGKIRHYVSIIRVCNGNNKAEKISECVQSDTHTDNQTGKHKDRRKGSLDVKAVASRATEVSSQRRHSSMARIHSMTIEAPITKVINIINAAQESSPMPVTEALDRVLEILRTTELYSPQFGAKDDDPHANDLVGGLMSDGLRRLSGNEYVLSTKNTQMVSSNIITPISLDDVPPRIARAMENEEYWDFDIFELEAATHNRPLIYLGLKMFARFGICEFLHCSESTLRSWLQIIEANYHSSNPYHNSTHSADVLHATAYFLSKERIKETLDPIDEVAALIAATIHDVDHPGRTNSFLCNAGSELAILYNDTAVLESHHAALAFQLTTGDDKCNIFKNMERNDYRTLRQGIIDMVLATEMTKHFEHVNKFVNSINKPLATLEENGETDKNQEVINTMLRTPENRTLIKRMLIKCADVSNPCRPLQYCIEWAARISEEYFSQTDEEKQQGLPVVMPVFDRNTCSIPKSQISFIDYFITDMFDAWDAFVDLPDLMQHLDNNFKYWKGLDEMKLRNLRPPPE

[39] = target: Acetylcholine receptor; alpha1/beta1/delta/gamma (Homo sapiens) (UniProt P02708+P07510+P11230+Q07001); assay: Percentage binding to muscle NACHR at 10 uM; type: tissue-based; details: Muscle tissue

CN1C(=O)C(C(=O)Nc2nncs2)c2cc3occc3cc21 (stereo not given)
Activity [1]: 24%
Activity [2]: 9%
Activity [3]: 0%
inhibition [4]: 14%
Activity [5]: 0%
Activity [6]: 5%
Activity [7]: 0%
clearance [8]: 8.8 mL/min/kg
Activity [9]: 1%
inhibition [10]: 0%
IC50 [11]: > 16 µM
inhibition [12]: 23%
Activity [13]: 0%
Activity [14]: 0%
inhibition [15]: 7%
half-life [16]: 1.6 h
Activity [17]: 16%
inhibition [18]: 35%
IC50 [19]: > 16 µM
Papp (P-glycoprotein (human)): 4.6 ×10⁻⁶ cm/s
Activity [20]: 0%
solubility kinetic [21]: 55 µg/mL (≈ 175 µM)
Activity [22]: 16%
Activity [23]: 0%
inhibition [24]: 0%
inhibition [25]: 28%
Activity [26]: 15%
Activity [27]: 11%
inhibition [28]: 1%
IC50 [29]: > 16 µM
Activity [30]: 5%
inhibition [31]: 53%
inhibition [32]: 8%
Activity [33]: 0%
Activity [34]: 11%
IC50 [35]: > 16 µM
inhibition [36]: 10%
Activity [37]: 0%
IC50 [38]: > 16 µM
Activity [39]: 0%
